Compounds with a hit are over-represented: about 1.5% of the library has one in this group of screens.
AF4-AF9 inh – inhibitors of human MLL-AF4/AF9 interaction. AlphaScreen, biotin-AF4 peptide binding to FLAG-AF9. inhibition, % at 10 µM. 350,000 compounds, 0.47% hits. P42568;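 active = every replicate reaching a set inhibition limit, whatever the replicate mean, cut at about 25% in these data; inconclusive = mean inhibition reaches that limit but some replicates miss it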;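 note: 0% = plate neutral control median and 100% = total signal loss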
RAD52 anneal inh – RAD52 (human) annealing inhibition | P43351 | recombinant RAD52 DNA annealing, FRET fluorescence | inhibition, % at 18.7 µM | 360,000 compounds, 0.46% hits | AID 651710;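 active = every replicate showing at least 50% inhibition; inconclusive = mean inhibition at least 50% but not in every replicate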
Target sequence (P43351 whole entry, looked up): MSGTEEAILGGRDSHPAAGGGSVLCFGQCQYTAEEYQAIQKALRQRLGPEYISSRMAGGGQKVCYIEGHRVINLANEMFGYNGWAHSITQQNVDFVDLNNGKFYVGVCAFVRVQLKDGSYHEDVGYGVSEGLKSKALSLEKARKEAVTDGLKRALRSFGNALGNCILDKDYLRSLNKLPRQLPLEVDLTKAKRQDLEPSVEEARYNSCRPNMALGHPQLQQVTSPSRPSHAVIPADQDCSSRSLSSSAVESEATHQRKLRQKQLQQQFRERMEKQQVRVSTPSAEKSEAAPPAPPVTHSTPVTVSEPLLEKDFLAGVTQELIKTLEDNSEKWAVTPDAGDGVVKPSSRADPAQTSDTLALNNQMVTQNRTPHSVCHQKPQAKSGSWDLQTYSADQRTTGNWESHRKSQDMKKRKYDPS
ERAP1 HTS inh – inhibitors of human ERAP1 aminopeptidase; Q9NZ08; recombinant ERAP1, Leu-AMC fluorescence, 60 min; inhibition, % at 10.7 µM; 340,000 compounds, 0.15% hits;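 active = mean replicate inhibition of at least 30%, or all replicates individually reaching that 30% level; inactive = mean below 30% and not every replicate reaching it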;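 note: 0% = neutral control wells and 100% = L-leucinethiol positive control wells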
S100A4 MyoIIA – S100A4-myosin IIA interaction inhibition. P26447. S100A4/TAMRA-MyoIIA peptide fluorescence polarization. inhibition, % at 10.7 µM. 360,000 compounds, 0.14% hits;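 active = mean inhibition of at least 70% across replicates, with every replicate also reaching that level; inconclusive = mean inhibition reaches 70% but some replicates fall short; inactive = mean inhibition below 70%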
Target sequence (P26447 whole entry, looked up): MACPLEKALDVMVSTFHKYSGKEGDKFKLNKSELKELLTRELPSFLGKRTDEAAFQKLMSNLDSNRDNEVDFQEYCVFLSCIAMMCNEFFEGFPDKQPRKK
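Material: S100A4 monomer (human). Medium: Calcium-containing HEPES buffer, pH 7.2. Probe or stimulus: labelled myosin peptide probe, 5 nM. Compound dosing: one concentration per compound. Timing: polarization read 5 min after assay mix addition, stable 5–60 min. Benchmarks: DMSO as neutral control, TFP as positive control.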
INS-1E GSIS act – primary screen for activators of insulin secretion dependent on glucose, INS-1E cells, GLuc reporter luminescence; INS-1E GLuc reporter insulin secretion, 2-3 h; activation, % at 16.6 µM; 370,000 compounds, 0.61% hits;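 active = lowest replicate activation of at least 40%, so every replicate reaches that level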;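 note: 0% = median of neutral control wells and 100% = median of IBMX positive control wells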
Active calls of the source: *.

Results for COc1ccc2c(c1OC)C(=O)O[C@H]2[C@@H]1c2cc3c(cc2CCN1C)OCO3 ?
AF4-AF9 inh: 2; RAD52 anneal inh: -8; ERAP1 HTS inh: 1; S100A4 MyoIIA: 1; INS-1E GSIS act: 2

How did COC(=O)[C@H]1[C@H](CO)[C@H]2Cn3c(ccc(/C=C/c4ccccc4)c3=O)[C@@H]1N2Cc1ccccc1F do in these assays?
AF4-AF9 inh: -87; RAD52 anneal inh: -10; ERAP1 HTS inh: 5; S100A4 MyoIIA: 4; INS-1E GSIS act: -11

Results for COc1ccc(CC2c3cc(OC)c(OC)cc3CCN2C)cc1O (stereo not drawn) ?
AF4-AF9 inh: -1; RAD52 anneal inh: -4; ERAP1 HTS inh: -2; S100A4 MyoIIA: -4; INS-1E GSIS act: 43*

What do the screens show for `CCOc1cccc(CNCCc2c(C)[nH]c3ccc(OC(F)(F)F)cc23)c1O`?
AF4-AF9 inh: 40*; RAD52 anneal inh: 21; ERAP1 HTS inh: 2; S100A4 MyoIIA: 10; INS-1E GSIS act: -50

What do the screens show for `C/C=C/c1ccc(C2[C@@H]3CN(C(=O)C4CCC4)C[C@H]2N3)cc1` (stereo partly drawn)?
INS-1E GSIS act: 5

How did CNC(=O)OCCc1n(C)cc[n+]1C do in these assays?
AF4-AF9 inh: -7; RAD52 anneal inh: -13; ERAP1 HTS inh: 102*; S100A4 MyoIIA: -6; INS-1E GSIS act: 14

What do the screens show for `C1=C(c2ccccc2)CCNC1`?
AF4-AF9 inh: -4; RAD52 anneal inh: -4; ERAP1 HTS inh: 2; S100A4 MyoIIA: -3; INS-1E GSIS act: -6

Results for CN1CCc2nc(SCc3ccccc3Br)c(C#N)cc2C1 ?
AF4-AF9 inh: 2; RAD52 anneal inh: -18; ERAP1 HTS inh: -3; S100A4 MyoIIA: -13; INS-1E GSIS act: -9

Results for CCN(CC)P(c1n(C)cc[n+]1C)N(CC)CC ?
AF4-AF9 inh: -3; RAD52 anneal inh: -12; ERAP1 HTS inh: 103*; S100A4 MyoIIA: 5; INS-1E GSIS act: 1

What do the screens show for `Cc1nc2ccccc2c(=O)n1-c1ccc(Cl)c(Cl)c1`?
AF4-AF9 inh: 2; RAD52 anneal inh: 3; ERAP1 HTS inh: 12; S100A4 MyoIIA: 6; INS-1E GSIS act: 40*

What do the screens show for `CCOC(=O)C1CCCN(c2ccc([N+](=O)[O-])c3nonc23)C1` (stereo not drawn)?
AF4-AF9 inh: -2; RAD52 anneal inh: inactive; ERAP1 HTS inh: 20; S100A4 MyoIIA: 170*; INS-1E GSIS act: -13

What do the screens show for `COC(=O)[C@@H]1[C@@H](CO)[C@@H]2Cn3c(ccc(-c4ccncc4)c3=O)[C@H]1N2S(=O)(=O)c1ccccc1C`?
AF4-AF9 inh: -24; RAD52 anneal inh: 2; ERAP1 HTS inh: 1; S100A4 MyoIIA: -9; INS-1E GSIS act: 27

Results for C[N+](C)(C)CC1CCCC(C[N+](C)(C)C)C1=O (stereo not drawn) ?
AF4-AF9 inh: 3; RAD52 anneal inh: -32; ERAP1 HTS inh: 75*; S100A4 MyoIIA: 4

What do the screens show for `CC1CN(c2cc([N+](=O)[O-])ccc2Cl)CC(C)N1` (stereo not drawn)?
AF4-AF9 inh: -2; RAD52 anneal inh: -2; ERAP1 HTS inh: 15; S100A4 MyoIIA: -3; INS-1E GSIS act: 41*

What do the screens show for `CC[n+]1c(-c2ccccc2)c2cc(N)ccc2c2ccc(N)cc21`?
AF4-AF9 inh: 30*; RAD52 anneal inh: -50; ERAP1 HTS inh: 12; S100A4 MyoIIA: 130*; INS-1E GSIS act: -38

Results for Cc1[nH]c2ccc(OC(F)(F)F)cc2c1CCNCc1ccc(Cl)cc1 ?
AF4-AF9 inh: 24; RAD52 anneal inh: 28; ERAP1 HTS inh: -1; S100A4 MyoIIA: 6; INS-1E GSIS act: 214*

Results for Brc1ccc2[nH]cc(/C=N/N3CCCCC3)c2c1 ?
AF4-AF9 inh: 26*; RAD52 anneal inh: -2; ERAP1 HTS inh: -1; S100A4 MyoIIA: -17; INS-1E GSIS act: 2

What do the screens show for `CCOc1cc2c(cc1OCC)-n1cccc1C(c1cc(OC)ccc1F)NC2` (stereo not drawn)?
AF4-AF9 inh: 27*; RAD52 anneal inh: -9; ERAP1 HTS inh: 0; S100A4 MyoIIA: -3; INS-1E GSIS act: -34

What do the screens show for `O=c1[nH]c2cc(Cl)ccc2n1C1CCN(Cc2ccc(-c3nc4ccc(F)cc4nc3-c3ccccc3)cc2)CC1`?
RAD52 anneal inh: 29; ERAP1 HTS inh: -6; S100A4 MyoIIA: 9; INS-1E GSIS act: -17

Results for Cc1ccc(-n2c(C)nc3ccccc3c2=O)cc1C ?
AF4-AF9 inh: 1; RAD52 anneal inh: -14; ERAP1 HTS inh: -1; S100A4 MyoIIA: 0; INS-1E GSIS act: 9

What do the screens show for `COc1ccc(CCN)cc1O`?
AF4-AF9 inh: -2; RAD52 anneal inh: -6; ERAP1 HTS inh: -2; S100A4 MyoIIA: 0; INS-1E GSIS act: 4

How did C/C=C/c1ccc(C2[C@@H]3CN(Cc4cccnc4)C[C@H]2N3)cc1 (stereo partly drawn) do in these assays?
AF4-AF9 inh: 14; RAD52 anneal inh: 58*; ERAP1 HTS inh: 1; S100A4 MyoIIA: 2; INS-1E GSIS act: -6

How did CC(C)(C#CC(=O)O)OOC(c1ccccc1)(c1ccccc1)c1ccccc1 do in these assays?
AF4-AF9 inh: 1; RAD52 anneal inh: -16; ERAP1 HTS inh: 41*; S100A4 MyoIIA: -11; INS-1E GSIS act: 18

How did CSc1ncc(Br)c(N2CC2)n1 do in these assays?
AF4-AF9 inh: 3; RAD52 anneal inh: -25; ERAP1 HTS inh: 2; S100A4 MyoIIA: 1; INS-1E GSIS act: 42*

What do the screens show for `O=C(O)[C@@H]1[C@@H](CO)[C@@H]2Cn3c(ccc(-c4cccnc4)c3=O)[C@H]1N2S(=O)(=O)c1ccccc1F`?
AF4-AF9 inh: 0; RAD52 anneal inh: -2; ERAP1 HTS inh: 2; S100A4 MyoIIA: 38; INS-1E GSIS act: 1

What do the screens show for `CCOc1cc2c(cc1OCC)-n1cccc1C(c1cccc(F)c1)NC2` (stereo not drawn)?
AF4-AF9 inh: 26*; RAD52 anneal inh: -7; ERAP1 HTS inh: 5; S100A4 MyoIIA: 0; INS-1E GSIS act: -44

How did COc1ccc(-c2ccc([C@@H]3[C@@H](CO)N4CCCCN(C(=O)Cc5ccccc5)C[C@H]34)cc2)cc1 do in these assays?
RAD52 anneal inh: -15; INS-1E GSIS act: 6

How did COC(=O)[C@H]1[C@H](CO)[C@H]2Cn3c(ccc(-c4ccc(F)cc4)c3=O)[C@@H]1N2Cc1cccnc1 do in these assays?
AF4-AF9 inh: 0; RAD52 anneal inh: 19; ERAP1 HTS inh: 2; S100A4 MyoIIA: 1; INS-1E GSIS act: 8

Results for Cc1cccc(S(=O)(=O)N2[C@@H]3Cn4c(ccc(-c5cccc(F)c5)c4=O)[C@H]2[C@@H](C(=O)O)[C@@H]3CO)c1 ?
INS-1E GSIS act: 11

What do the screens show for `CCOc1cc2c(cc1OCC)-n1cccc1C(c1ccc(C)cc1C)NC2` (stereo not drawn)?
AF4-AF9 inh: 26*; RAD52 anneal inh: -9; ERAP1 HTS inh: 0; S100A4 MyoIIA: -4; INS-1E GSIS act: -60

Compound activity: PubChem, Broad Institute
